XBP1 UPR activ = activators of adaptive arm of unfolded protein response (XBP1). CHO-XBP1 luciferase reporter, IRE1-XBP1 UPR activation, luminescence; percent of tunicamycin response, DMSO as zero. activation, % at 20 µM. hit rate 0.33% among 330,000. AID 463104;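 active = versus positive control, 20 µM dose yields 30% or more activation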
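Assay system: IRE1-XBP1 luciferase reporter CHO line. Input: 1000 cells/well. Buffer or medium: F12 with 10% serum. Doses: 20 µM, 1% DMSO. Times: overnight seeding at 37 °C, 6 h compound treatment at 37 °C. Technique: Steady-Glo luciferase glow luminescence, 10 min after reagent addition.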
UPR CHOP act = apoptotic UPR (CHOP) activation; CHO-CHOP luciferase reporter, luminescence; percent of tunicamycin response over DMSO baseline; activation, % at 10 µM; AID 449763; hit rate 0.34% among 330,000;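 active = at 10 µM dose, activation of 40% or more, normalized to positive control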
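measured by = luciferase luminescence | assay system = CHO-CHOP cells, stable luciferase reporter of PERK-eIF2a-CHOP signalling | amount = 500 reporter cells seeded per well | timing = 6 h compound exposure at 37 °C after overnight seeding | controls = positive tunicamycin 10 µg/mL, negative DMSO alone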
Cardio protect = myocardial damage modulation in H9c2 cells; H9c2 cardiomyocytes, H2O2 injury protection, ATPLite, 2 h; protection from H2O2 cell death, % at 20 µM; hit rate 0.63% among 360,000;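 active = compounds giving at least 50% protection of heart cells from peroxide-induced death in the single-dose screen, raw or plate-pattern-corrected value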
iPSC survival up = increases survival of single human iPS cells | hit rate 0.044% among 360,000 | survival enhancement, % at 20 µM | AID 602274 | hiPSC single-cell survival, ATPlite luminescence; 100% = ROCK inhibitor wells, 0% = DMSO; in the data active = survival enhancement above about 18%;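 also: cells exposed to compounds for 16 hours before the ATP read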
CHOP inhibitor = CHOP inhibition in unfolded protein response. CHO-K1 CHOP-promoter luciferase, tunicamycin-induced, 15-18 h. inhibition, % at 10 µM. hit rate 3.8% among 220,000. AID 2732;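 active = compounds that reduced the stress-induced luciferase reporter signal by more than about 70% of percent inhibition, limit read from the data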
Numbers stand for hits; . = inactive; / = not tested or not shown. This is one part of a sample in which hits are shown more often than they occur.

SMILES	XBP1 UPR activ	UPR CHOP act	Cardio protect	iPSC survival up	CHOP inhibitor
O=C(NCCN1CCN(Cc2ccccc2)CC1)c1ccc(CS(=O)(=O)c2c(Cl)cccc2Cl)o1	/	/	.	.	/
Cc1nn(C)cc1-c1csc(N)n1	.	.	.	.	.
COc1ccc(N2CC(O)=C(c3nc(-c4ccccc4)cs3)C2=N)cc1	.	.	.	.	.
O=C(Cn1[nH]c(=O)c2ccccc2c1=O)OCC(=O)N1CCCc2ccccc21	.	.	86	.	.
CCOc1cc(Br)c(Br)c(C=Nc2ccc(NC(C)=O)cc2)c1O	.	.	93.9	.	86.8
Cc1cc(C)n(-c2nnc(C)n2/N=C/c2ccccc2OCc2ccccc2Cl)n1	.	.	.	.	.
CCOC(=O)Cn1c(COc2ccccc2OC)[n+](C)c2ccccc21	.	.	.	.	/
O=c1[nH]nc(CNc2ccc(O)cc2)c2ccccc12	.	.	87.3	.	.
Clc1cccc(CSc2ncn(-c3ccccc3)n2)c1	.	.	.	.	92.5
Cc1cccc(C)c1-n1nnnc1-c1nc2cc3ccccc3cc2[nH]c1=O	/	/	/	.	/
COc1ccc(/C=N/NC(=O)c2sccc2OCc2ccc(F)cc2)cc1OC	.	.	53	.	.
CC(C)(C)c1ccc(C(=O)N2CCC2(C)C(=O)Nc2ccc3nc[nH]c3c2)cc1 (stereo not given)	/	/	.	.	/
CC(=O)c1cccc(NC(=O)c2ccc(-c3c(C)noc3C)c3ccoc23)c1	/	/	.	.	/
COC(=O)C(Cc1ccccc1)NC(=O)COc1ccc(C(C)(C)C)cc1 (stereo not given)	.	.	.	.	92.6
CC(C)NC(=O)CN1CCN(C(c2ccnc3ccccc23)c2nnnn2-c2ccc3c(c2)OCCO3)CC1 (stereo not given)	/	/	/	.	/
O=C(c1cc2ccccc2o1)N1CCN(c2ccccc2Cl)CC1	.	.	.	.	82
CCCCNC(=O)CSc1nc2ccccc2n1S(=O)(=O)c1ccc(Cl)cc1	.	.	.	.	75
O=C(CCN1CCN(Cc2ccccc2)CC1)Nc1ccc(OCc2ccccc2)cc1	.	.	.	.	70
CC(=O)c1cccc(OCC(=O)c2cc(C)n(-c3cc(C)on3)c2C)c1	.	.	.	.	/
CC(C)COc1ccc(-c2nnc(-c3ccco3)o2)cc1	.	.	.	.	78
CCSc1cnn(-c2ccccc2)c(=O)c1Cl	.	.	.	37	/
O=C(Nc1ccc(-c2cc3ccccc3oc2=O)c(Cl)c1)c1cccnc1	.	.	.	.	.
CCOC(=O)c1c(NC(=O)c2cc(C(C)C)on2)sc(C(C)=O)c1C	.	.	.	.	93.5
O=C1C(=Cc2ccc(F)cc2)Cc2ccccc21	/	/	.	.	/
CCOc1ccc(/C=N/NC(=O)c2[nH]c3ccc(C)cc3c2C)cc1	.	.	.	.	/
SMILES	XBP1 UPR activ	UPR CHOP act	Cardio protect	iPSC survival up	CHOP inhibitor
Cc1cc(C)n(-c2nnc(C)n2/N=C/c2cc(Br)ccc2OCc2ccccc2)n1	.	.	.	.	91.8
O=C(CC1SC(=O)NC1=O)Nc1ccc(Cl)cc1 (stereo not given)	.	.	.	.	.
O=S1(=O)CC(N2CCCC2)CN1Cc1cn(Cc2ccccc2)nn1 (stereo not given)	/	/	/	.	/
C=CCN(CC=C)Cc1cc(=O)oc2cc(C)c(C)cc12	/	/	.	.	/
COc1ccc(CCNC(=O)c2cc3c(C)nccc3[nH]c2=O)cc1OC	.	.	76	.	.
N#Cc1c(N)nc2c(c1-c1ccc3c(c1)OCO3)CCCCCC2	.	.	.	.	86.0
COc1cc2c(cc1OC)C(c1ccc(-c3ccc(Cl)c(Cl)c3)o1)=NCC2	.	.	.	.	80
CCc1nnc(NC(=O)CSc2nnc(CNc3ccc(OC)cc3)n2CC)s1	.	.	.	.	.
COC(=O)c1ccc(/C=C2/SC(=S)N(CCCC(=O)Nc3ccccn3)C2=O)cc1	.	.	.	.	77
COc1ccc(/C=N/Nc2ncc(Br)cn2)c(OC)c1	.	.	.	.	.
Cc1cc(-n2c(C)cc(C(=O)COc3ccc4ccc(=O)oc4c3)c2C)no1	.	.	70	.	.
Nc1nc(NCc2ccco2)nc(Nc2ccccc2)c1[N+](=O)[O-]	.	.	.	.	.
O=c1cc(-c2ccc([N+](=O)[O-])cc2)c2ccc(O)cc2o1	.	.	60.5	.	.
COc1ccc(-c2nc(-c3ccccn3)ncc2S(C)(=O)=O)cc1	.	.	.	.	.
COc1cc(/C=C(\C#N)C(=O)c2c(C)[nH]c3ccccc23)cc(OC)c1OC	.	.	.	.	.
O=C(CNC(=O)c1cc(-c2ccccc2)nn1-c1ccccc1)Nc1ccccc1Br	/	/	.	.	/
CCNC(=S)N/N=C/c1cn(Cc2ccc(F)cc2)c2ccccc12	.	.	.	.	.
CCCCCn1cnnc1SCC(=O)c1ccc2c(c1)OCO2	.	.	.	.	/
COc1ccc(N(C(=O)CCl)C(C(=O)NCCc2ccccc2)c2cccs2)cc1 (stereo not given)	/	/	.	.	93.0
COCCCNc1nc2cc(OC)c(OC)cc2c2nc(-c3ccccc3)nn12	.	.	56	.	/
CCS(=O)(=O)N1CCC(C(=O)Nc2cccc(C(C)=O)c2)CC1	.	.	.	.	73.1
Oc1c(Br)cc(Br)cc1/C=N/n1c(-c2ccccc2)n[nH]c1=S	.	.	.	.	/
Cc1ccccc1OCc1nc(-c2ccc(NC(=O)c3ccco3)cc2)no1	.	.	.	.	.
CCOc1ccc(-c2c(=O)n(OCc3ccc([N+](=O)[O-])cc3)c3ccccc3[n+]2[O-])cc1	36.3	.	/	/	.
Cc1cc(O)c(C(C)C)cc1C1(c2cc(C(C)C)c(O)cc2C)OC(=O)c2ccccc21	.	.	.	.	106.3
Oc1c(C(c2ccc(Cl)cc2)N2CCCC2)cc(Cl)c2cccnc12 (stereo not given)	.	.	72.4	.	.
O=c1[nH]c(=S)[nH]c2c1[C@H](CCc1cccc(Cl)c1)O[C@H](C1CCCC1)C2	/	/	/	.	/
C=CCn1c(-c2ccc(S(=O)(=O)N3CCOCC3)cc2)csc1=Nc1ccccc1	.	.	.	.	72
NC(=O)C(NN=C(c1ccccc1)c1ccccc1)c1ccccc1 (stereo not given)	/	/	.	.	/
CCC(C)N(C(=O)COC(=O)Cc1n[nH]c(=O)c2ccccc12)C1CCS(=O)(=O)C1 (stereo not given)	.	.	60	.	.
